Measurements: article PMC9121347 (Bioconjugate Chemistry, 2022)

Tests used:
AD (APP/PS1) mice = assay: Dynamic microPET/CT imaging, AD mice; format: in vivo, mouse; conditions: AD (APP/PS1) vs normal (B6SJL) mice; any time point
[1] = test system: phosphorylation of Akt in hCMEC/D3 monolayers; format: cell-based, human; conditions: 100 nM, 20 min, 37 °C in DMEM, Western blot, n = 3
Summary of the method: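 hCMEC/D3 monolayers treated ± test compound (100 nM) in DMEM, 20 min, 37 °C, washed thrice with PBS, lysed in RIPA with protease/phosphatase inhibitors, protein by BCA. […] Blocked in 5% milk; anti-vinculin, Akt, p-Akt (S473) at 1:1000 overnight at 4 °C; dye-conjugated secondary at 1:2000, 1 h RT. p-AKT/AKT ratio, mean ± SD, unpaired t-test.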

| Compound | difference in uptake between normal and AD groups (brain and heart) (AD (APP/PS1) mice) | phosphorylation of Akt (p-AKT/AKT ratio) [1] |
| --- | --- | --- |
| CNc1ccc(-c2nc3ccc(O)cc3s2)cc1 [[^11C]PIB, N-methyl [^11C] 2-(4′-methylaminophenyl)-6-hydroxy-benzothiazole] | neither of them showed any significant difference in the uptake between normal and AD groups at any time point |  |
| [18F]c1ccc(-c2ccc3c(c2)[nH]c2ccncc23)cn1 [[^18F]AV1451, 7-(6-[^18F]fluoropyridin-3-yl)-5H-pyrido[4,3-b]indole] | neither of them showed any significant difference in the uptake between normal and AD groups at any time point |  |
| NOTA-insulin: insulin with p-SCN-Bn-NOTA linked to the lysine residue of chain B; labeling precursor |  | stimulated the phosphorylation of Akt |
